Experimental data from ChEMBL document CHEMBL3526063, “Metabolism and pharmacokinetics of JM6 in mice: JM6 is not a prodrug for Ro-61-8048” (Drug Metab Dispos, 2012).

Assays:
Mus musculus [1] = test: Dose normalised Cmax in C57BL/6N mouse treated with JM6 (containing <0.4% Ro-61-8048) at 9 mg/kg, po and Ro-61-8048 at 1 mg/kg, po drugs administered via gavage by LC-MS/MS analysis; assay type: ADME, organism-based; settings: in vivo
Method in brief: (§1)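 Male C57BL/6N mice were dosed by oral gavage at 10 mL/kg with a fine suspension in 10% hydroxypropyl-β-cyclodextrin in 50 mM phosphate buffer, pH 7. Plasma was taken at non-serial time points (n=3 per time point), extracted with 0.1% formic acid in acetonitrile containing diclofenac as internal standard, and quantified by UPLC-MS/MS. Composite non-compartmental parameters came from mean concentrations; AUClast by linear trapezoid, kel from at least three terminal points.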

Mus musculus [2] = test: Dose normalised AUC in C57BL/6N mouse treated with JM6 (containing <0.4% Ro-61-8048) at 9.5 mg/kg, po and Ro-61-8048 at 0.05 mg/kg, po drugs administered via gavage by LC-MS/MS analysis; assay type: ADME, organism-based; settings: in vivo, in the assay text read “0.5 mg/kg” for “0.05 mg/kg”; method in brief: as §1
Mus musculus [3] = test: Dose normalised Cmax in C57BL/6N mouse treated with JM6 (containing <0.4% Ro-61-8048) at 10 mg/kg, po and Ro-61-8048 at 0.05 mg/kg, po drugs administered via gavage by LC-MS/MS analysis; assay type: ADME, organism-based; settings: in vivo; method in brief: as §1
Mus musculus [4] = test: Dose normalised Cmax in C57BL/6N mouse treated with JM6 (containing <0.4% Ro-61-8048) at 9.5 mg/kg, po and Ro-61-8048 at 0.05 mg/kg, po drugs administered via gavage by LC-MS/MS analysis; assay type: ADME, organism-based; settings: in vivo, in the assay text read “0.5 mg/kg” for “0.05 mg/kg”; method in brief: as §1
[5] = Tmax in C57BL/6N mouse treated with JM6 (containing <0.4% Ro-61-8048) at 25 mg/kg, po and Ro-61-8048 at 0.05 mg/kg, po drugs administered via gavage by LC-MS/MS analysis; assay type: ADME, organism-based; settings: in vivo
Method in brief: (§2)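 Male C57BL/6N mice dosed by oral gavage (10 mL/kg) as fine suspensions in 10% hydroxypropyl-β-cyclodextrin in 50 mM phosphate buffer pH 7; dose formulations verified by LC-MS/MS. Plasma analysed by LC-MS/MS; composite non-compartmental parameters from mean concentrations (n=3 per time point), C0 set to zero. %F = dose-normalised po AUCinf over dose-normalised iv AUCinf, only within linear range.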

[6] = target: Kynurenine 3-monooxygenase (Mus musculus, UniProt Q91WN4); test: Inhibition of C57BL/6J mouse KMO assessed as 3-hydroxykynurenine formation preincubated for 5 mins using 100 uM kynurenine as substrate by LC-MS/MS analysis
Method in brief: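 Liver mitochondrial KMO preparation (mouse C57 BL/6J, rat Wistar, human) at 0.3 mg protein/mL in 100 mM potassium phosphate pH 7.4 with 200 µM NADPH, 0.4 U/mL G6PDH, 3 mM glucose 6-phosphate. Compound pre-incubated 5 min at 25°C, then 100 µM kynurenine added; 40 min (rodent) or 60 min (human). Stopped with TCA; 3-hydroxykynurenine by LC-MS/MS. IC50 from 8-point 3-fold dilutions (top 3 or 30 µM), triplicates, n≥2 runs.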

Mus musculus [7] = test: Dose normalised Cmax in C57BL/6N mouse treated with JM6 (containing <0.4% Ro-61-8048) at 50 mg/kg, po and Ro-61-8048 at 0.05 mg/kg, po drugs administered via gavage by LC-MS/MS analysis; assay type: ADME, organism-based; settings: in vivo; method in brief: as §1
[8] = Cmax in C57BL/6N mouse treated with JM6 (containing <0.4% Ro-61-8048) at 10 mg/kg, po and Ro-61-8048 at 0.05 mg/kg, po drugs administered via gavage by LC-MS/MS analysis; assay type: ADME, organism-based; parameters: dose 10 mg/kg, route oral; settings: in vivo; method in brief: as §1
[9] = Half life in C57BL/6N mouse treated with JM6 (containing <0.4% Ro-61-8048) at 10 mg/kg, po and Ro-61-8048 at 0.05 mg/kg, po drugs administered via gavage by LC-MS/MS analysis; assay type: ADME, organism-based; settings: in vivo; method in brief: as §1
[10] = Oral bioavailability in C57BL/6N mouse treated with JM6 (containing <0.4% Ro-61-8048) at 10 mg/kg and Ro-61-8048 at 0.05 mg/kg drugs administered via gavage by LC-MS/MS analysis; assay type: ADME, organism-based; settings: in vivo; method in brief: as §2
Mus musculus [11] = test: Dose normalised AUC in C57BL/6N mouse treated with JM6 (containing <0.4% Ro-61-8048) at 9 mg/kg, po and Ro-61-8048 at 1 mg/kg, po drugs administered via gavage by LC-MS/MS analysis; assay type: ADME, organism-based; settings: in vivo; method in brief: as §1
MDR1 = test: Efflux ratio of permeability from basolateral to apical side over apical to basolateral side in MDCK2-MDR1 cells at 10 uM after 1 hr by LC-MS/MS analysis; assay type: ADME, cell-based, Canis lupus familiaris; settings: dog, MDCK-MDR1
Method in brief: (§3)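 MDCKII wild-type and MDR1 cells grown on Transwells 3 days at 2×10^5 cells/well. Compound 10 μM in HBSS with 25 mM HEPES pH 7.4, added apical or basolateral in duplicate, 1 h at 37 °C. Lucifer Yellow monitored monolayer integrity; wells above 100 nm/s rejected. Both chambers sampled, LC-MS/MS; Papp A>B and B>A, ratio B>A:A>B.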

Mus musculus [12] = test: Dose normalised AUC in C57BL/6N mouse treated with JM6 (containing <0.4% Ro-61-8048) at 50 mg/kg, po and Ro-61-8048 at 0.05 mg/kg, po drugs administered via gavage by LC-MS/MS analysis; assay type: ADME, organism-based; settings: in vivo; method in brief: as §1
[13] = AUClast in C57BL/6N mouse treated with JM6 (containing <0.4% Ro-61-8048) at 9 mg/kg, po and Ro-61-8048 at 1 mg/kg, po drugs administered via gavage by LC-MS/MS analysis; assay type: ADME, organism-based; parameters: dose 9 mg/kg, time 0 - last, route oral; settings: plasma; method in brief: as §1
[14] = AUClast in C57BL/6N mouse treated with JM6 (containing <0.4% Ro-61-8048) at 50 mg/kg, po and Ro-61-8048 at 0.05 mg/kg, po drugs administered via gavage by LC-MS/MS analysis; assay type: ADME, organism-based; parameters: dose 50 mg/kg, time 0 - last, route oral; settings: plasma; method in brief: as §1
[15] = Efflux ratio of permeability from basolateral to apical side over apical to basolateral side in MDCK2 cells at 10 uM after 1 hr by LC-MS/MS analysis; assay type: ADME, cell-based, Canis lupus familiaris, MDCK-II; settings: dog; method in brief: as §3
Mus musculus [16] = test: Dose normalised Cmax in C57BL/6N mouse treated with JM6 (containing <0.4% Ro-61-8048) at 25 mg/kg, po and Ro-61-8048 at 0.05 mg/kg, po drugs administered via gavage by LC-MS/MS analysis; assay type: ADME, organism-based; settings: in vivo; method in brief: as §1
[17] = AUClast in C57BL/6N mouse treated with JM6 (containing <0.4% Ro-61-8048) at 10 mg/kg, po and Ro-61-8048 at 0.05 mg/kg, po drugs administered via gavage by LC-MS/MS analysis; assay type: ADME, organism-based; parameters: dose 10 mg/kg, time 0 - last, route oral; settings: plasma; method in brief: as §1
[18] = Hepatic extraction ratio in human Hepatocyte at 1 uM after 10 to 90 mins by LC-MS/MS analysis; assay type: ADME, cell-based; settings: hepatocytes, read-out: ERH
[19] = Half life in C57BL/6N mouse treated with JM6 (containing <0.4% Ro-61-8048) at 25 mg/kg, po and Ro-61-8048 at 0.05 mg/kg, po drugs administered via gavage by LC-MS/MS analysis; assay type: ADME, organism-based; settings: in vivo; method in brief: as §1

Kynurenine 3-monooxygenase, sequence (Q91WN4 whole entry): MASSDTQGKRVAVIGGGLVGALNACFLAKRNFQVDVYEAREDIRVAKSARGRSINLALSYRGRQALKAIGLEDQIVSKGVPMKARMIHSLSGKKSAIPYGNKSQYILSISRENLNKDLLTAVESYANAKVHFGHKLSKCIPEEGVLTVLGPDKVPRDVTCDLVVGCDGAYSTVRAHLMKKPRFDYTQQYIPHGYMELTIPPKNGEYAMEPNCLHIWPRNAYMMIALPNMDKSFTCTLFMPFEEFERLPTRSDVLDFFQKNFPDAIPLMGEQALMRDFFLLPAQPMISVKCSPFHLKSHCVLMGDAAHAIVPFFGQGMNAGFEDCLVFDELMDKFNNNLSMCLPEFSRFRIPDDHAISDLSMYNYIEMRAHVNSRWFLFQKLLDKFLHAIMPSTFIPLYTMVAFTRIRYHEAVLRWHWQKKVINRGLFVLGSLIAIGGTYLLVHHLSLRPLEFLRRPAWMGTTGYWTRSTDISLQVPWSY

Cmax/dose (Mus musculus [1])	AUC/dose (Mus musculus [2])	Cmax/dose (Mus musculus [3])	Cmax/dose (Mus musculus [4])	Tmax [5]	IC50 [6]	Cmax/dose (Mus musculus [7])	Cmax [8]	half-life [9]	bioavailability [10]	AUC/dose (Mus musculus [11])	efflux ratio at 1 h, 10 µM (MDR1)	AUC/dose (Mus musculus [12])	AUC(0-t) [13]	AUC(0-t) [14]	Cmax/dose (Mus musculus [16])	AUC(0-t) [17]	hepatic extraction ratio at 1 µM [18]	half-life [19]	Structure (SMILES)	also measured
0.11 µM	160 nM·kg·h/mg	0.19 µM	0.15 µM	0.5 h	20 µM	0.19 µM	1900 nM	42 min	13%	130 nM·kg·h/mg	60	190 nM·kg·h/mg	1.1 µM·h	9.6 µM·h	0.14 µM	1.3 µM·h	0.67	42 min	COc1ccc(S(=O)(=O)Nc2nc(-c3cccc([N+](=O)[O-])c3)c(CN3CCCCC3)s2)cc1OC	Ratio ([15]; mdck-ii, 1 h, 10 µM): 5.3
21 µM	110000 nM·kg·h/mg	11 µM	18 µM	2 h	0.09 µM	160 µM	530 nM	348 min	80%	140000 nM·kg·h/mg	3.2	160000 nM·kg·h/mg	110 µM·h	7.9 µM·h	16 µM	4.9 µM·h	0.8	312 min	COc1ccc(S(=O)(=O)Nc2nc(-c3cccc([N+](=O)[O-])c3)cs2)cc1OC	efflux ratio at 1 h, 10 µM ([15]; MDCK): 0.8
